The list is not random: actives were taken first. Their share in the collection is about 3.5%.
RGS4 block: inhibitors of human RGS4 | P49798 | HEK293 M3R/RGS4 inducible, Fluo-4 calcium flux; stronger effect = higher value; triggered by carbachol at its EC20 | 0.45% of 310,000 active | B-score at 10 µM;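 active means B-score, a plate-corrected calcium signal, over three deviations above library mean, with baseline fluorescence within five deviations of library mean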;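 further: RGS4 expression induced by doxycycline in cells with stable M3 receptor; B-score is computed from the integrated fluorescence ratio over baseline after carbachol; higher B-score means a larger calcium signal and so more RGS4 inhibition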
Target sequence (P49798 whole entry, looked up): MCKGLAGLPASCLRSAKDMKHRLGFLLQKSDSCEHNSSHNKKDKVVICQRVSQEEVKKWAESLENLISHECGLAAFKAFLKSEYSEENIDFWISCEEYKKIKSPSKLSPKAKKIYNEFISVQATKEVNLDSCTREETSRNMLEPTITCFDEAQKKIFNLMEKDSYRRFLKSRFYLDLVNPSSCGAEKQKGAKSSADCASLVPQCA
MrgX1 antagonist: human MrgX1 receptor antagonism, primary screen; MRGX1-HEK293 calcium flux, Fluo-4, BAM8-22 antagonism; stronger effect = lower value; 1.3% of 310,000 active; Q96LB2; B-score at 10 µM;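 active means calcium-response B-score plate-corrected more than 3 library SD below zero, starting fluorescence within 5 deviations, no agonist response on first addition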;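 further: peak minus trough fluorescence over baseline after final BAM8-22 challenge near maximal dose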
Target sequence (Q96LB2 whole entry, looked up): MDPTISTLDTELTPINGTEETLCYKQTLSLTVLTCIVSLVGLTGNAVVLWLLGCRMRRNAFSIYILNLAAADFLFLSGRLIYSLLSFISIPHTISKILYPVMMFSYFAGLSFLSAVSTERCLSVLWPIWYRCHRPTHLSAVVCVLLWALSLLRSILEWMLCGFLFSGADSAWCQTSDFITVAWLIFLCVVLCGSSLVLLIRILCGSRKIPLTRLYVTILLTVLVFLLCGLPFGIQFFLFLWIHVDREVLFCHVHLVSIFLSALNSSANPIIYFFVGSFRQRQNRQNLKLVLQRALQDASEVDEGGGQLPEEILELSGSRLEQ
MrgX1 PAM: human MrgX1 positive allosteric modulation, primary screen. MrgX1-HEK293, Fluo-4 calcium flux, FDSS; stronger effect = higher value. 0.63% of 310,000 active. B-score at 10 µM. Q96LB2;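 active means plate-corrected calcium response at least 3 library SD above typical, normal starting fluorescence, not activating the receptor alone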;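 further: compound read alongside a low EC10 to EC30 dose of BAM8-22 agonist; peak minus trough fluorescence over baseline measured at the second addition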
MrgX1 agonist: agonists of human MrgX1 receptor | AID 588627 | 0.44% of 310,000 active | B-score at 10 µM | MrgX1-HEK293 cells, Fluo-4 calcium fluorescence, agonist mode; stronger effect = higher value;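 active means calcium response B-score plate-corrected fluorescence ratio at least 3 library SD, with starting fluorescence B-score inside 5 SD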
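times = overnight plating, then 30 min 37 °C plus 30 min room-temperature dye loading | assay system = stable human MrgX1 HEK293 cell line | input = fifteen thousand cells per well | signal = kinetic calcium dye fluorescence, Fluo-4 NW | dosing = compound delivered in addition one of three | read-out = B-scored fluorescence response ratio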
RGS4 act: potentiators or activators of RGS4; 0.92% of 310,000 active; B-score at 10 µM; HEK293 M3R/inducible RGS4, carbachol calcium flux Fluo4; stronger effect = lower value;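 active means B-score of the integrated calcium signal more than 4 SD below the library mean, with starting fluorescence not abnormally high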;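 further: negative B-score means reduced calcium response which marks RGS4 activation or potentiation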
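Detection: kinetic calcium fluorescence imaging with Fluo4-AM dye, 2 µM / Material: HEK293 cells with stable M3R and inducible RGS4 / Schedule: recording 10 s baseline at 1 Hz, 100 s post-agonist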
MrgX1 ant reconf: reconfirmed antagonist of human MrgX1 receptor signaling; shares compounds with MrgX1 antagonist; MrgX1-HEK293, BAM8-22 calcium flux, Fluo-4; stronger effect = lower value; remaining BAM8-22 calcium response % of control (stronger effect = lower value), % at 10 µM; 19% of 2,300 active;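 active means remaining agonist calcium response no higher than 100% minus 3 SD of agonist-only control wells, with starting fluorescence near control levels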;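 further: agonist BAM8-22 given at a near maximal EC90 to ECmax level; peak minus minimum fluorescence divided by baseline after agonist addition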
HEK293 Ca flux: activity in parental HEK293 cells lacking MrgX1; shares compounds with MrgX1 antagonist; Fluo-4 calcium fluorescence, FDSS; fluorescence ratio F(max-min)/F0 at 10 µM; 2% of 4,000 active; AID 624111;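 active means duplicate-averaged calcium fluorescence ratio at least three times the standard deviation of buffer wells, a nonspecific response in parental cells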
HEK293 Ca counter: activity in parental HEK293 cells without MrgX1; parental HEK293 calcium flux, Fluo-4 fluorescence ratio; stronger effect = higher value; fluorescence ratio F(max-min)/F0 at 10 µM; shares compounds with MrgX1 antagonist; 0.4% of 4,000 active;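 active means calcium fluorescence ratio, averaged over duplicates, at least 3 SD of the buffer-well ratio, meaning a nonspecific response in receptor-free cells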;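 further: untransfected parental HEK293 lacking MrgX1 used as counterscreen for MrgX1 allosteric activators; fluorescence change taken during the second addition on a kinetic imager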
HEK293 Ca cntr2: MrgX1 activator counter-screen hit in parental HEK293 cells; shares compounds with MrgX1 antagonist; 8.7% of 4,000 active; Fluo-4 calcium fluorescence (FDSS); stronger effect = higher value; fluorescence ratio F(max-min)/F0 at 10 µM;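 active means calcium fluorescence ratio at least three times the spread of buffer wells, meaning a non-specific response in parental cells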
An asterisk follows results filed as active.

For COc1ccc(CC(C)N2CCN(Cc3ccccc3)CC2)c(OC)c1 (configuration not stated) the results were RGS4 block inactive, MrgX1 antagonist -4.52*, MrgX1 PAM inactive, MrgX1 agonist inactive, RGS4 act inactive, MrgX1 ant reconf inactive, HEK293 Ca flux inactive, HEK293 Ca counter inactive and HEK293 Ca cntr2 inactive.
`CC1CC2(NC(=O)NC2=O)C(C)CN1C` (configuration not stated) gave RGS4 block inactive, MrgX1 antagonist inactive, MrgX1 PAM inactive, MrgX1 agonist inactive and RGS4 act inactive.
Screening Cc1cc(=O)oc2c(C)c(OC(C)C(=O)NC(Cc3c[nH]c4ccc(O)cc34)C(=O)O)ccc12 (configuration not stated) returned RGS4 block inactive, MrgX1 antagonist -5.53*, MrgX1 PAM inactive, MrgX1 agonist inactive, RGS4 act inactive, MrgX1 ant reconf inactive, HEK293 Ca flux inactive, HEK293 Ca counter inactive and HEK293 Ca cntr2 inactive.
Screening Cc1c(C)c2c(OCC(=O)Nc3ccc(CCO)cc3)cc3c(c2oc1=O)CCC(C)(C)O3 returned RGS4 block inactive, MrgX1 antagonist -6.19*, MrgX1 PAM inactive, MrgX1 agonist inactive, RGS4 act inactive, MrgX1 ant reconf inactive, HEK293 Ca flux inactive, HEK293 Ca counter inactive and HEK293 Ca cntr2 inactive.
`O=C(Nc1ccc(OC(F)(F)F)cc1)c1ccc(S(=O)(=O)N2CCOCC2)o1` gave RGS4 block inactive, MrgX1 antagonist inactive, MrgX1 PAM inactive, MrgX1 agonist inactive and RGS4 act inactive.
COc1ccc(NC(=O)COC(=O)c2ccccc2SCC(=O)N2CCCC2)cc1 was read as RGS4 block inactive, MrgX1 antagonist inactive, MrgX1 PAM inactive, MrgX1 agonist inactive and RGS4 act inactive.
Screening COc1ccc(-c2c(-c3ccc(O)cc3O)n[nH]c2C)cc1OC returned RGS4 block inactive, MrgX1 antagonist inactive, MrgX1 PAM inactive, MrgX1 agonist inactive and RGS4 act inactive.
`COc1ccc(-c2cc(OC)c3c(C)oc(C)c3c(=O)c2)cc1OC` gave RGS4 block inactive, MrgX1 antagonist inactive, MrgX1 PAM inactive, MrgX1 agonist inactive and RGS4 act inactive.
`Cc1ccc(SCCNS(C)(=O)=O)cc1` gave RGS4 block inactive, MrgX1 antagonist -5.07*, MrgX1 PAM inactive, MrgX1 agonist inactive, RGS4 act inactive, MrgX1 ant reconf inactive, HEK293 Ca flux inactive, HEK293 Ca counter inactive and HEK293 Ca cntr2 inactive.
Screening S=c1[nH]nc(-c2ccncc2)n1/N=C/C=C/c1ccco1 returned RGS4 block inactive, MrgX1 antagonist inactive, MrgX1 PAM inactive, MrgX1 agonist inactive and RGS4 act inactive.
Screening COc1ccc(NC2c3ccccc3C(=O)N2Cc2ccco2)cc1OC (configuration not stated) returned RGS4 block inactive, MrgX1 antagonist -5.36*, MrgX1 PAM inactive, MrgX1 agonist inactive, RGS4 act inactive, MrgX1 ant reconf inactive, HEK293 Ca flux inactive, HEK293 Ca counter inactive and HEK293 Ca cntr2 inactive.
Screening O=C(COCc1cc(-c2ccc3c(c2)OCO3)on1)N1CCCCC1 returned RGS4 block inactive, MrgX1 antagonist inactive, MrgX1 PAM inactive, MrgX1 agonist inactive and RGS4 act inactive.
